This is an account of results in ChEMBL document CHEMBL4330115, “Discovery of a new class of valosine containing protein (VCP/P97) inhibitors for the treatment of non-small cell lung cancer” (Bioorg Med Chem, 2019).

Data set [1] is described as follows: Half life in human liver microsomes at 1 uM after 60 mins by LC-MS analysis. It is filed as ADME, Microsome.
Data set [2] is described as follows: Half life in mouse liver microsomes at 1 uM after 60 mins by LC-MS analysis. It is filed as ADME, Microsome.
Data set [3] can be described thus: Half life in rat liver microsomes at 1 uM after 60 mins by LC-MS analysis. It counts as ADME, Microsome.
A short description of data set [4]: Half life in dog liver microsomes at 1 uM after 60 mins by LC-MS analysis. It is filed as ADME, Canis lupus familiaris, Microsome.
Data set [5] in a line: Half life in monkey liver microsomes at 1 uM after 60 mins by LC-MS analysis. To be noted: rhesus monkey. It counts as ADME, Macaca mulatta, Microsome.
Data set [6] in a line: Intrinsic clearance in human liver microsomes at 1 uM after 60 mins by LC-MS analysis. It counts as ADME, Microsome. To be noted: 1 h.
A short description of data set [7]: Intrinsic clearance in mouse liver microsomes at 1 uM after 60 mins by LC-MS analysis. It counts as ADME, Microsome. To be noted: 1 h.
The nature of data set [8]: Intrinsic clearance in rat liver microsomes at 1 uM after 60 mins by LC-MS analysis. It counts as ADME, Microsome. To be noted: 1 h.
Data set [9] in a line: Intrinsic clearance in dog liver microsomes at 1 uM after 60 mins by LC-MS analysis. It counts as ADME, Canis lupus familiaris, Microsome. To be noted: 1 h.
Data set [10] can be described thus: Intrinsic clearance in monkey liver microsomes at 1 uM after 60 mins by LC-MS analysis. It is filed as ADME, Macaca mulatta, Microsome. To be noted: rhesus monkey, 1 h.
For data set [11], the target named is Transitional endoplasmic reticulum ATPase (Homo sapiens, UniProt P55072). The experiment in a line: Inhibition of human p97 using ATP as substrate after 60 mins by ADP-Glo assay.
In data set [12] the test system is A549. Description: Antiproliferative activity against human A549 cells after 72 hrs by CCK-8 assay. To be noted: A549, 72 h. It is filed as functional, cell-based.
Data set [13] in a line: Cmax in Sprague-Dawley rat at 5 mg/kg, iv administered as single dose by LC-MS/MS analysis. To be noted: in vivo. The arrangement: dose 5 mg/kg, route intravenous. It is filed as ADME, organism-based. Summed up:
(§1)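 Male Sprague-Dawley rats received a single dose, iv by tail vein at 5 mg/kg or orally (ig) at 30 mg/kg. Vehicle was a solution of 40% PEG400, 10% castor oil, 5% EtOH and 45% buffered saline. Orbital sinus blood (0.1 mL) was taken into heparinized tubes at 2, 5, 15 and 30 min and at 1, 2, 4, 8 and 24 h, then centrifuged for plasma.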

Data set [14] in a line: Cmax in Sprague-Dawley rat at 30 mg/kg, ig administered as single dose by LC-MS/MS analysis. It is filed as ADME, organism-based. Further details: dose 30 mg/kg, route intragastric; call rule not given here. To be noted: in vivo, po. Summed up: as §1
Data set [15] can be described thus: Tmax in Sprague-Dawley rat at 5 mg/kg, iv administered as single dose by LC-MS/MS analysis. It is filed as ADME, organism-based. To be noted: in vivo. Summed up:
as §1

Data set [16] is described as follows: Tmax in Sprague-Dawley rat at 30 mg/kg, ig administered as single dose by LC-MS/MS analysis. To be noted: in vivo, po. It counts as ADME, organism-based. In outline:
as §1

Data set [17] can be described thus: Half life in Sprague-Dawley rat at 5 mg/kg, iv administered as single dose by LC-MS/MS analysis. It is filed as ADME, organism-based. To be noted: in vivo. Summed up:
as §1

Data set [18] can be described thus: Half life in Sprague-Dawley rat at 30 mg/kg, ig administered as single dose by LC-MS/MS analysis. It is filed as ADME, organism-based. To be noted: in vivo, po. In outline:
as §1

A short description of data set [19]: AUC (0 to t) in Sprague-Dawley rat at 5 mg/kg, iv administered as single dose by LC-MS/MS analysis. It counts as ADME, organism-based. To be noted: in vivo. Summed up:
as §1

A short description of data set [20]: AUC (0 to t) in Sprague-Dawley rat at 30 mg/kg, ig administered as single dose by LC-MS/MS analysis. It counts as ADME, organism-based. To be noted: in vivo, po. In outline:
as §1

Data set [21] can be described thus: AUC (0 to infinity) in Sprague-Dawley rat at 5 mg/kg, iv administered as single dose by LC-MS/MS analysis. To be noted: in vivo. Further details: dose 5 mg/kg, route intravenous, time infinity. It counts as ADME, organism-based. Summed up: as §1
A short description of data set [22]: AUC (0 to infinity) in Sprague-Dawley rat at 30 mg/kg, ig administered as single dose by LC-MS/MS analysis. It is filed as ADME, organism-based. The arrangement: dose 30 mg/kg, route intragastric, time infinity. To be noted: in vivo, po. Summed up:
as §1

A short description of data set [23]: MRT in Sprague-Dawley rat at 5 mg/kg, iv administered as single dose by LC-MS/MS analysis. To be noted: in vivo. It counts as ADME, organism-based. Summed up:
as §1

Data set [24] in a line: MRT in Sprague-Dawley rat at 30 mg/kg, ig administered as single dose by LC-MS/MS analysis. It counts as ADME, organism-based. To be noted: in vivo, po. In outline:
as §1

Data set [25] in a line: Oral bioavailability in Sprague-Dawley rat at 30 mg/kg administered as single dose by LC-MS/MS analysis. It is filed as ADME, organism-based. To be noted: in vivo. In outline:
as §1

Chain of Transitional endoplasmic reticulum ATPase (P55072 whole entry): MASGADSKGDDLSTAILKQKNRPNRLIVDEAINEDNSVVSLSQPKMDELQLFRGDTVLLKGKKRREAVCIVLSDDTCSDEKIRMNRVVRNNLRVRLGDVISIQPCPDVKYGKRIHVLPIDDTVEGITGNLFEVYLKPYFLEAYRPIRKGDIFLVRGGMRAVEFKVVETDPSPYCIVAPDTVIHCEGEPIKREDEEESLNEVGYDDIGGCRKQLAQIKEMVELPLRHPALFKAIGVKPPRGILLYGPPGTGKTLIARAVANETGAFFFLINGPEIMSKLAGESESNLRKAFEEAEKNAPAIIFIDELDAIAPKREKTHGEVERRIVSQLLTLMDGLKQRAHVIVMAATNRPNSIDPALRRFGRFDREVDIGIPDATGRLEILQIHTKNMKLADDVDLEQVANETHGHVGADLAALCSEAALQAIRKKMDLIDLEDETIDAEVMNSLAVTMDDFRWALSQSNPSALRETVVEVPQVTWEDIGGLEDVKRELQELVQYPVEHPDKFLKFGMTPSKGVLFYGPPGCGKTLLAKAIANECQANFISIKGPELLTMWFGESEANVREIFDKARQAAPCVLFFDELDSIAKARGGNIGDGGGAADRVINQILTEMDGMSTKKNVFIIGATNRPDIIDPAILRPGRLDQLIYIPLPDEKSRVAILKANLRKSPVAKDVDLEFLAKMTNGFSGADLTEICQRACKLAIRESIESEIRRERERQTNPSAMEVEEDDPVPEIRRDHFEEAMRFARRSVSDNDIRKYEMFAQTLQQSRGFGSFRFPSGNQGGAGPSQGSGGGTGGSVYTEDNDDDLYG

With `Cc1cc2c(C(N)=O)cccc2n1-c1nc2c(c(NCc3ccccc3)n1)COCC2` [CB-5083], the half-life at 1 µM was found to be 25.8 min in data set [1]; 141 min in data set [2]; 17 min in data set [3]; 36.5 min in data set [4]; 14.7 min in data set [5]. The CLint in [6] turned out to be 48.4 mL/min/kg; in [7], 38.6 mL/min/kg; in data set [8], 146 mL/min/kg; in data set [9], 54.7 mL/min/kg; in [10], 127 mL/min/kg.

`Cc1cc2c(C(N)=O)cccc2n1-c1nc2c(c(NCc3ccncc3)n1)COCC2`: in data set [11], the IC50 entry is on record as “Not Active”.

For the compound `CC(=O)Nc1cccc2c1ccn2-c1nc2c(c(NCc3ccccc3)n1)COCC2`, the IC50 in data set [11] (read-out: IC50) amounted to 922 nM.

On to `Cc1cc2c(NS(=O)(=O)C3CC3)cccc2n1-c1nc2c(c(NCc3ccccc3)n1)COCC2`, for which the results for the IC50 in [11] (read-out: IC50) and in [12] were 34.6 nM and 2100 nM, respectively.

With `C=CC(=O)Nc1cccc2c1cc(C)n2-c1nc2c(c(NCc3cccc4ccccc34)n1)COCC2`, the IC50 entry in data set [11] is “Not Active”.

Take `Cc1cc2c(NS(=O)(=O)C(F)(F)F)cccc2n1-c1nc2c(c(NCc3ccccc3)n1)COCC2`: in data set [11] (read-out: IC50), the half-maximal inhibitory concentration (IC50) turned out to be 101 nM.

On to `Cc1cc2c(NS(C)(=O)=O)cccc2n1-c1nc2c(c(NCc3ccccc3)n1)COCC2`, for which the figures for the IC50 in [11] (read-out: IC50) and in data set [12] were 36.4 nM and 1600 nM, respectively. In addition, the half-life at 1 µM in data set [1] was 42.3 min; in data set [2], 47.8 min; in [3] it was 16.8 min; in data set [4], 36.3 min; in data set [5], 12.3 min. Further, the CLint was found to be 29.5 mL/min/kg in data set [6]; 114 mL/min/kg in data set [7]; 149 mL/min/kg in data set [8]; 55 mL/min/kg in data set [9]; 152 mL/min/kg in [10]. In addition, the Cmax was found to be 3380 ng/mL in data set [13] and 191 ng/mL in [14]. The time to peak (Tmax) was 3 min in [15] and 160 min in data set [16]. The values for the half-life in data set [17] and in [18] were 218 min and 274 min, respectively. In addition, the AUC(0-t) in [19] was 6950 ng·h/mL; in data set [20], 1770 ng·h/mL. Further, the AUC(0-inf) in [21] was 7420 ng·h/mL; in data set [22] it was 2560 ng·h/mL. Moreover, the MRT in data set [23] amounted to 271 min; in data set [24], 425 min. The compound also gave a bioavailability in data set [25] of 4.2%.

As for `Cc1cc2c(C(N)=O)cccc2n1-c1nc2c(c(NCc3ccccc3)n1)CCCCCC2`, the half-maximal inhibitory concentration (IC50) in data set [11] (read-out: IC50) came to 120 nM.

In the case of `Cc1cc2c(C(N)=O)cccc2n1-c1nccc(NCc2ccccc2)n1`, the IC50 in data set [11] (read-out: IC50) was found to be 161 nM.

As for `Cc1cc2c(NC(=O)/C=C/CN(C)C)cccc2n1-c1nc2c(c(NCc3ccccc3)n1)COCC2`, the IC50 in data set [11] (read-out: IC50) was determined as 387 nM.

With `Cc1cc2c(C(N)=O)cccc2n1-c1nc2c(c(NCc3ccccc3)n1)CCCCC2`, the concentration for half-maximal inhibition (IC50) in data set [11] (read-out: IC50) worked out at 82.8 nM; in data set [12], 2600 nM.

For the compound `Cc1cc2c(C(N)=O)cccc2n1-c1nc2c(c(NCC3CC3)n1)COCC2`, the IC50 entry in data set [11] is “Not Active”.

As to `C=CC(=O)Nc1cccc2c1cc(C)n2-c1nc2c(c(NCc3ccncc3)n1)COCC2`, the half-maximal inhibitory concentration (IC50) in [11] (read-out: IC50) is 5100 nM.

For `CC(=O)Nc1cccc2c1cc(C)n2-c1nc2c(c(NCc3ccccc3)n1)COCC2`, the 50% inhibitory concentration (IC50) in [11] (read-out: IC50) stood at 129 nM.

For the compound `C=CC(=O)Nc1cccc2c1cc(C)n2-c1nc2c(c(NCC3CC3)n1)COCC2`, the IC50 entry in data set [11] is on record as “Not Active”.

For the compound `Cc1cc2c(NC(=O)CN3CCCC3)cccc2n1-c1nc2c(c(NCc3ccccc3)n1)COCC2`, in data set [11] (read-out: IC50), the half-inhibitory concentration (IC50) came to 449 nM.

Take `Cc1cc2c(NC(=O)CCl)cccc2n1-c1nc2c(c(NCc3ccccc3)n1)COCC2`: the IC50 in data set [11] (read-out: IC50) was 308 nM.

Regarding `C=CC(=O)Nc1cccc2c1cc(C)n2-c1nc2c(c(NCc3ccccc3)n1)COCC2`, the IC50 in [11] (read-out: IC50) turned out to be 58.3 nM; in data set [12] it was 4600 nM.

On to `Cc1cc2c(C(N)=O)cccc2n1-c1nc2c(c(NCCN3CCOCC3)n1)COCC2`, for which the half-maximal inhibitory concentration (IC50) result in [11] is listed as “Not Active”.

Regarding `Cc1cc2c(NC(=O)/C=C/c3ccccc3)cccc2n1-c1nc2c(c(NCc3ccccc3)n1)COCC2`, the IC50 in data set [11] (read-out: IC50) turned out to be 447 nM.

On to `Cc1cc2c(NS(=O)(=O)c3ccccc3)cccc2n1-c1nc2c(c(NCc3ccccc3)n1)COCC2`, for which, in data set [11] (read-out: IC50), the 50% inhibitory concentration (IC50) was determined as 135 nM.

With `NC(=O)c1cccc(Nc2nc3c(c(NCc4ccccc4)n2)COCC3)c1`, the half-inhibitory concentration (IC50) entry in data set [11] is given as “Not Active”.

`Cc1cc2c(C(N)=S)cccc2n1-c1nc2c(c(NCc3ccccc3)n1)COCC2`: in [11] (read-out: IC50), the concentration for half-maximal inhibition (IC50) turned out to be 193 nM.
